{"data": "Experimental data gathered from unrelated publications", "observed": "microbial growth", "note": "Protocols differ between the studies behind these lines."}
{"Structure (SMILES)": "CCN1CCN(c2cc3c(cc2F)c(=O)c(C(=O)O)cn3C2CC2)CC1", "organism": "Salmonella enterica", "test system": "ENTERITIDIS", "conditions": "20 h, pH 7.2", "MIC": "0.0625 µg/mL"}
{"Structure (SMILES)": "Oc1ccc(-c2nc(-c3ccc(Oc4ccc(C(F)(F)F)cc4)cc3)no2)cc1", "organism": "Bacillus cereus", "test": "broth dilution", "test system": "ATCC13061", "MIC": "2 µg/mL"}
{"Structure (SMILES)": "O=C(O)CN1C(=O)/C(=C/c2c3ccccc3c(-c3ccc(N(c4ccccc4)c4ccccc4)cc3)c3ccccc23)NC1=S", "organism": "Bacillus cereus", "test": "broth dilution", "test system": "ATCC10876", "MIC": "> 1000 µg/mL"}
{"Structure (SMILES)": "COc1cc(-c2cc(=O)c3c(O)cc(O)cc3o2)ccc1O", "organism": "Helicobacter pylori", "test": "broth dilution", "MIC": "3.9 µg/mL"}
{"Structure (SMILES)": "O=C(O)c1cn(C2CC2)c2cc(N3CCNCC3)c(F)cc2c1=O", "organism": "Bacillus cereus", "test": "broth dilution", "test system": "ATCC10876", "MIC": "0.12 µg/mL"}
{"Structure (SMILES)": "O=c1cc(-c2ccc(O)c(O)c2)oc2cc(O)cc(O)c12", "organism": "Helicobacter pylori", "test": "broth dilution", "MIC": "3.9 µg/mL"}
{"Structure (SMILES)": "O=C(Nc1ncc([N+](=O)[O-])s1)c1ccncc1", "organism": "Helicobacter pylori", "test": "broth dilution", "test system": "26695", "conditions": "27 h", "MIC": "16 µM"}
{"Structure (SMILES)": "CO/N=C(\\C(=O)N[C@@H]1C(=O)N2C(C(=O)O)=C(CSc3nc(=O)c(=O)[nH]n3C)CS[C@H]12)c1csc(N)n1", "organism": "Salmonella enterica", "test system": "F98, TYPHIMURIUM", "conditions": "20 h, pH 5.5", "MIC": "0.25 µg/mL"}
{"Structure (SMILES)": "C[C@@H](O)[C@H]1C(=O)N2C(C(=O)O)=C(S[C@@H]3CN[C@H](C(=O)N(C)C)C3)[C@H](C)[C@H]12", "organism": "Salmonella enterica", "test": "broth dilution", "test system": "ENTERITIDIS", "conditions": "clinical isolate", "MIC": "≤ 0.5 µg/mL"}
{"Structure (SMILES)": "O=C(Nc1ncc([N+](=O)[O-])s1)c1cccnc1F", "organism": "Helicobacter pylori", "test": "broth dilution", "test system": "26695", "conditions": "27 h", "MIC": "3.7 µM"}
{"Structure (SMILES)": "O=C1NC(=S)S/C1=C\\c1ccc(-c2ccc(N(c3ccccc3)c3ccccc3)cc2)c2ccccc12", "organism": "Bacillus cereus", "test": "broth dilution", "test system": "ATCC10876", "MIC": "1000 µg/mL"}
{"Structure (SMILES)": "O=C(Nc1ncc([N+](=O)[O-])s1)c1cccnc1", "organism": "Helicobacter pylori", "test": "broth dilution", "test system": "26695", "conditions": "27 h", "MIC": "4 µM"}
{"Structure (SMILES)": "O=C(O)CN1C(=O)/C(=C/c2ccc(-c3ccc(N(c4ccccc4)c4ccccc4)cc3)c3ccccc23)SC1=S", "organism": "Bacillus cereus", "test": "broth dilution", "test system": "ATCC10876", "MIC": "1000 µg/mL"}
{"Structure (SMILES)": "CC1(C)S[C@@H]2[C@H](NC(=O)[C@H](N)c3ccccc3)C(=O)N2[C@H]1C(=O)O", "organism": "Salmonella enterica", "conditions": "20 h, pH 7", "MIC": "1 µg/mL"}
{"Structure (SMILES)": "O=C1NC(=S)S/C1=C\\c1ccc(-c2ccc(N(c3ccccc3)c3ccccc3)cc2)cc1", "organism": "Bacillus cereus", "test": "broth dilution", "test system": "ATCC10876", "MIC": "1000 µg/mL"}
{"Structure (SMILES)": "Cc1cc(NS(=O)(=O)c2ccc(N)cc2)no1", "organism": "Salmonella enterica", "conditions": "20 h, pH 7.2", "MIC": "64 µg/mL"}
